Reference: ChEMBL document CHEMBL4000227, “Structure activity relationships of benzylproline-derived inhibitors of the glutamine transporter ASCT2” (Bioorg Med Chem Lett, 2017)
Activity calls are given as the source filed them. The rule behind the calls is not given here.

Assays:
Type in all cases: cell-based
[1] = biological target: T1, Amino acid transporter (Rattus norvegicus, UniProt Q9Z1J7); test: Inhibition of rat ASCT2 expressed in HEK293 cells assessed as inhibition of L-alanine/Na+ exchange by measuring reduction in SCN anion inward current in presence of NaCl and NaSCN by whole cell patch-clamp method; conditions: read-out: Ki(app)
T1 sequence (Q9Z1J7 whole entry): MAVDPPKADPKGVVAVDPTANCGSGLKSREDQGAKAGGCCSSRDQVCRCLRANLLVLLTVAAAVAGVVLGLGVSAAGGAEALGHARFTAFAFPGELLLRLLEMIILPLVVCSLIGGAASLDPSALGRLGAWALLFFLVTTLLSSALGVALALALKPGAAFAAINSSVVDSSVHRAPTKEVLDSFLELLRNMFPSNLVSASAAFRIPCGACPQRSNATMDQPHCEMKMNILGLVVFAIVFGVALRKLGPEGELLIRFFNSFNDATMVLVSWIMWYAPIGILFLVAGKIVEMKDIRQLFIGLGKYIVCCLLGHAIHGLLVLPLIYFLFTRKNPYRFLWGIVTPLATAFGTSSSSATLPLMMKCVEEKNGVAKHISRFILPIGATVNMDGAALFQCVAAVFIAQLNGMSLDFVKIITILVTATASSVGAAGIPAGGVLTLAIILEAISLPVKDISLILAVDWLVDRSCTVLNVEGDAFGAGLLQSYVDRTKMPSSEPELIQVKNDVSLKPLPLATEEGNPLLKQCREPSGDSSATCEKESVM

[2] = biological target: T2, Amino acid transporter (Rattus norvegicus) (UniProt Q9Z1J7); test: Inhibition of rat ASCT2 expressed in HEK293 cells assessed as inhibition of L-alanine/Na+ exchange by measuring reduction in SCN anion inward current at 1 mM in presence of NaCl and NaSCN by whole cell patch-clamp method
T2 sequence (whole entry): T1 sequence (Q9Z1J7 whole entry)
Outline: (§1)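 Rat ASCT2 transiently transfected into HEK293T cells (no detectable endogenous ASCT2); whole-cell recording at 0 mV with 140 mM external NaCl, 135 mM internal NaSCN, 10 mM internal alanine. Compound applied at 1 mM; current expressed relative to saturating alanine response, saturating current calculated as I/Imax = c/(c+Km). Outward current taken as inhibition of leak anion conductance.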

[3] = biological target: T2, Amino acid transporter (Rattus norvegicus); test: Inhibition of rat ASCT2 expressed in HEK293 cells assessed as outward current by measuring reduction in SCN anion inward current at 1 mM in presence of NaCl and NaSCN by whole cell patch-clamp method; outline: as §1

| Compound | Ki [1] | Imax [2] | inhibition [3] |
| --- | --- | --- | --- |
| O=C(O)C1C[C@@H](Cc2ccccc2)CN1 (single isomer, unassigned) | 2000 µM | 52% | – |
| O=C(O)C1C[C@@H](Cc2ccccc2Cl)CN1 (single isomer, unassigned) | 195 µM | 46% | Active |
| O=C(O)C1C[C@@H](Cc2ccc(C(F)(F)F)cc2)CN1 (single isomer, unassigned) | – | 47% | Active |
| O=C(O)C1C[C@@H](Cc2ccccc2[N+](=O)[O-])CN1 (single isomer, unassigned) | – | 61% | Active |
| O=C(O)C1C[C@@H](Cc2cccc(F)c2)CN1 (single isomer, unassigned) | 177 µM | 67% | Active |
| O=C(O)C1C[C@@H](Cc2cccc(C(F)(F)F)c2)CN1 (single isomer, unassigned) | – | 43% | Active |
| Cc1ccccc1C[C@H]1CNC(C(=O)O)C1 (single isomer, unassigned) | 38 µM | 59% | Active |
| O=C(O)C1C[C@@H](Cc2ccc(F)cc2)CN1 (single isomer, unassigned) | 190 µM | 57% | Active |
| O=C(O)[C@@H]1C[C@@H](Cc2ccc(Cl)cc2Cl)CN1 | 30 µM | 56% | Active |
| O=C(O)C1C[C@@H](Cc2ccccc2C(F)(F)F)CN1 (single isomer, unassigned) | 220 µM | 49% | Active |
| O=C(O)[C@@H]1C[C@@H](Cc2ccc(-c3ccccc3)cc2)CN1 | 3 µM | 57% | Active |
| O=C(O)C1C[C@@H](Cc2ccccc2F)CN1 (single isomer, unassigned) | 83 to 87 µM | 61% | Active |
| O=C(O)C1C[C@@H](Cc2ccc(F)c(F)c2)CN1 (single isomer, unassigned) | 73 µM | 51% | Active |
| O=C(O)C1C[C@@H](Cc2ccccc2Br)CN1 (single isomer, unassigned) | – | 55% | Active |
